Assay results taken from ChEMBL document CHEMBL1250432, “Pteridine-sulfonamide conjugates as dual inhibitors of carbonic anhydrases and dihydrofolate reductase with potential antitumor activity” (Bioorg Med Chem, 2010).
Activity calls are given as the source filed them. The rule behind the calls is not given here.

Key:
Carbonic anhydrase 9 = Carbonic anhydrase 9 (Homo sapiens, UniProt Q16790); experiment: Inhibition of human recombinant carbonic anhydrase 9 after 15 mins by stopped flow CO2 hydration assay
Dihydrofolate reductase = Dihydrofolate reductase (Lactobacillus casei, UniProt P00381); experiment: Inhibition of Lactobacillus casei DHFR by spectrophotometric analysis; parameters: species or system Lacticaseibacillus casei
PC-3 = experiment: Antiproliferative activity against human PC3 cells after 72 hrs by MTT assay; assay type: functional, cell-based; conditions: PC-3, 72 h
Summary of the method: (§1)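 A549 (ATCC) and PC3 cells kept in RPMI-1640 with 10% heat-inactivated FBS, 2 mM glutamine and 1 mM sodium pyruvate at 37 °C in humidified 5% CO2. Seeded at about 5000 cells/well and exposed continuously for 72 h to a range of inhibitor concentrations, with MTX as control. Viability read by MTT assay; IC50 reported.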

A549 = experiment: Antiproliferative activity against human A549 cells after 72 hrs by MTT assay; assay type: functional, cell-based; conditions: A549, 72 h; summary of the method: as §1
[1] = target: Dihydrofolate reductase (Lactobacillus casei) (UniProt P00381); experiment: Inhibition of Lactobacillus casei DHFR at 0.5 mM by spectrophotometric analysis; conditions: Lacticaseibacillus casei
Summary of the method: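 L. casei DHFR activity followed spectrophotometrically as the fall in absorbance at 340 nm from NADPH oxidation, with and without inhibitor, at 30 °C. Inhibitor tested at 0.5 mM, the highest concentration used.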

Sequence of Dihydrofolate reductase (P00381 whole entry): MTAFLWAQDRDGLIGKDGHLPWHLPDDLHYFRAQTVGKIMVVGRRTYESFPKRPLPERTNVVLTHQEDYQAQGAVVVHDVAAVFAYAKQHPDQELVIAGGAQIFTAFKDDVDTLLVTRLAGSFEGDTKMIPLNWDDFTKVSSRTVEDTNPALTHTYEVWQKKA
Sequence of Dihydrofolate reductase (Lactobacillus casei) (P00381 whole entry): as above

Structure (SMILES) | Ki (Carbonic anhydrase 9) [µM] | IC50 (Dihydrofolate reductase) [µM] | IC50 (PC-3) [µM] | IC50 (A549) [µM] | inhibition [1]
CN(Cc1cnc2nc(N)nc(N)c2n1)c1ccc(C(=O)NCCc2ccc(S(N)(=O)=O)cc2)cc1 | 0.0037 | 1.8 | 500 |  | 
Nc1nc(N)c2nc(CNc3ccc(C(=O)NCCc4ccc(S(=O)(=O)O)cc4)cc3)cnc2n1 | > 1 | 1.3 | 500 |  | 
CN(Cc1cnc2nc(N)nc(N)c2n1)c1ccc(C(=O)N[C@@H](CCC(=O)O)C(=O)O)cc1 [METHOTREXATE] |  |  | 0.001 | 0.005 | 
Nc1nc(N)c2nc(CNCCc3ccc(S(=O)(=O)O)cc3)cnc2n1 | > 1 |  | 460 |  | inactive
Nc1nc(N)c2nc(CNc3ccc(S(N)(=O)=O)cc3)cnc2n1 | 0.0021 | 2.5 | 550 |  | 
Nc1nc(N)c2nc(CNc3ccc(C(=O)NCCc4ccc(S(N)(=O)=O)cc4)cc3)cnc2n1 | 0.0025 | 20 | 400 | 2000 | 
Nc1nc(N)c2nc(CNc3ccc(S(=O)(=O)O)cc3)cnc2n1 | > 1 | 2 | 500 |  | 
Nc1nc(N)c2nc(CNCCc3ccc(S(N)(=O)=O)cc3)cnc2n1 |  |  | 300 |  | inactive
